High-throughput results as filed in PubChem.
Most compounds without a hit are left out; they make up all but 1.4% or so of the library.
hK5 inh = kallikrein 5 (human) inhibition | Q9Y337 | inhibition, % at 5 µM | recombinant hK5, fluorogenic AMC substrate cleavage | 0.59% of 210,000 active;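 active = inhibition of 40% or more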;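 also: 0% = enzyme controls without compound and 100% = no-enzyme blanks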
Target sequence (Q9Y337 67-293 limits assumed): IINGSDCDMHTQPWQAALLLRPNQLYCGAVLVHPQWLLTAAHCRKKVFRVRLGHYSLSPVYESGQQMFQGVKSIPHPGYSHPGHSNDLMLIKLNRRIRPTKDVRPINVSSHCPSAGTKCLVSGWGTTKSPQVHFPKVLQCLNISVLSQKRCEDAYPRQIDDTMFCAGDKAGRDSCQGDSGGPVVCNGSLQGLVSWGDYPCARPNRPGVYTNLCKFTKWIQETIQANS
FXIIa inh 1536 = inhibitors of human coagulation factor XIIa. P00748. purified FXIIa, Boc-QGR-AMC fluorogenic substrate, 2 h. inhibition, % at 5 µM. 0.3% of 220,000 active. AID 800; in the data active = inhibition above about 40%;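 also: 0% = enzyme with no compound and 100% = blank without enzyme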
FXIa inh 1536 = inhibitors of human coagulation factor XIa; purified FXIa, Boc-Glu-Ala-Arg-AMC fluorogenic substrate; inhibition, % at 5 µM; 0.14% of 220,000 active; AID 798;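 active = inhibition of at least 40%; inactive = inhibition below 40%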;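 also: fluorescence of freed AMC excited at 355 nm; 0% = enzyme without compound and 100% = no enzyme blank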
m-calpain inh = inhibitors of pig calpain II; purified calpain II, fluorogenic peptide substrate, 30 min; inhibition, % at 16 µM; 0.37% of 220,000 active; AID 1236;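 active = inhibition above about 50%, limit read from the data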
thrombin 1536 = inhibitors of human thrombin | P00734 | alpha-thrombin, Boc-VPR-AMC fluorogenic substrate cleavage | inhibition, % at 5 µM | 0.26% of 220,000 active | AID 1046;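 active = inhibition at or above 40%; inactive = inhibition below 40%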;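 also: 0% = enzyme with no compound and 100% = wells without enzyme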
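Material: human alpha-thrombin enzyme / Medium: pH 7.5 Tris (50 mM) with NaCl 150 mM, Tween 20 0.05% / Compound: single-point dosing at 5 µM, 0.2% DMSO / Incubation: enzyme reaction carried out at room temperature / Detection: AMC fluorescence, 355/460 nm / Read-out basis: percent inhibition scaled between no-compound controls and no-enzyme blanks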
Furin inh = inhibitors of human furin; AID 463115; purified furin, fluorogenic substrate cleavage; inhibition, % at 20 µM or 30 µM; P09958; 0.061% of 220,000 active; in the data active = inhibition above about 25%
* marks the source's active call; other numbers are inactive results; nt = not tested or not shown; ! = not confirmed by another sample.

SMILES	hK5 inh	FXIIa inh 1536	FXIa inh 1536	m-calpain inh	thrombin 1536	Furin inh
C[C@]12CCC(=O)C=C1CCC1C2CC[C@@]2(C)C1CC[C@@]2(O)CC#N (some centres undefined)	62*	17	9	24	16	-14
CCC(=NCC1CCCO1)c1c(O)n(-c2ccccc2)c(=O)[nH]c1=O (centres undefined)	61*	18	18	16	15	-3
Cc1cc(C(=O)N2CCC3(CC2)OCCO3)cs1	-30	13	-12	-4	-5	-12
CCOc1ccc(-n2c(-c3ccoc3)nc3ccccc3c2=O)cc1	-31	10	2	16	5	-3
Cc1cccc(-n2c(O)c(/C=C/C=Nc3ccccc3)c(=O)[nH]c2=O)c1	-16	3	-2	14	0	31*
CCCC(C)C1C(C#N)=C(N)Oc2c1c(=O)oc1ccccc21 (centres undefined)	68*	26	16	8	10	-24
CC(=O)c1c(C)n(CCCOC(C)C)c2ccc(O)cc12	43*	-9	3	10	37	-17
CCOC(=O)C1(c2ccccc2)CCN(Cc2cccc(C(=O)O)c2)CC1	44*	19	12	1	20	-18
COc1ccc2[nH]c(C)c(CCNCc3cc(OC)c(OC)c(OC)c3)c2c1	5	11	-1	-32	-2	-20
COC(=O)N(C)c1ccc(C(O)(C(=O)OC)C(F)(F)F)cc1 (centres undefined)	-9	12	5	20	-6	-3
CC[N+](C)(CC)CCCCOc1ccc2c(c1)C(=O)c1cc(OCCCC[N+](C)(CC)CC)ccc1-2	-1	4	-1	0	-1	-14
COc1ccc(C2(C#N)CCN(C)CC2)cc1	-12	9	5	-5	-4	-23
CCC(=NCC1CCCO1)c1c(O)n(-c2ccc(Cl)cc2)c(=O)[nH]c1=O (centres undefined)	-21	13	-1	-39	4	-19
O=C(NCCN1CCOCC1)c1ccc(Cl)nc1Cl	8	15	8	29	nt	-8
O=c1[nH]c(=O)n(Cc2ccco2)c(O)c1C=NCc1ccco1	44*	1	16	-3	14	-17
CCc1ccccc1N1C(=O)CC(=O)NC1=O	34	29	42*	11	46*	-4
CCOC(=O)C1(c2ccccc2)CCN(CC(=O)Nc2cccc3ccccc23)CC1	-22	11	21	19	2	-19
CC1CCCC(C)N1/N=C/c1c[nH]c2ccc(Br)cc12 (centres undefined)	45*	19	1	18	18	-6
CCCC1C(C#N)=C(N)Oc2c1c(=O)oc1ccccc21 (centres undefined)	-7	19	12	-18	0	-9
N#CSCC(=O)N1c2ccccc2CCc2ccccc21	-7	11	5	2	3	-18
Cc1ccc(N2C(=O)NC(=O)C(CCc3ccccn3)(Cc3cccc(Cl)c3Cl)C2=O)cc1 (centres undefined)	-10	3	-6	-33	-16	-8
O=P(Nc1cccc(Cl)c1)(Oc1ccccc1)Oc1ccccc1	-5	1	-3	60*	-6	-7
Cc1ccccc1N1C(=O)CC(=O)NC1=O	-1	20	14	5	2	-19
O=C(COc1ccccc1)c1cn(Cc2ccccc2)c2ccccc12	-6	2	5	7	8	-15
COc1ccc2[nH]c(C)c(CCN3CCC(=O)C(C)C3C)c2c1 (centres undefined)	-4	15	8	60*	-8	-22
Cc1cc2c(C(C)C)c(O)c(O)c(C=O)c2c(O)c1-c1c(C)cc2c(C(C)C)c(O)c(O)c(C=O)c2c1O	-168	30	21	55*!	5	-3
O=P(C(=Nc1ccc(Cl)cc1)N1CCOCC1)(N1CCOCC1)N1CCOCC1	42*	20	15	23	28	-5
CC(C)C(=O)Nc1ccc(N2CCN(C)CC2)c(F)c1	14	15	12	19	26	-11
CCC(=NCCCN(CC)CC)c1c(O)n(-c2ccccc2)c(=O)[nH]c1=O	-6	7	1	15	1	-8
C=COCCn1c(C)c(C(C)=O)c2cc(O)ccc21	-1	7	-4	-42	-11	-16
